Assay [1] has as its target T1, Histone-lysine N-methyltransferase EHMT1 (Homo sapiens) (UniProt Q9H9B1).
T1 sequence (whole entry): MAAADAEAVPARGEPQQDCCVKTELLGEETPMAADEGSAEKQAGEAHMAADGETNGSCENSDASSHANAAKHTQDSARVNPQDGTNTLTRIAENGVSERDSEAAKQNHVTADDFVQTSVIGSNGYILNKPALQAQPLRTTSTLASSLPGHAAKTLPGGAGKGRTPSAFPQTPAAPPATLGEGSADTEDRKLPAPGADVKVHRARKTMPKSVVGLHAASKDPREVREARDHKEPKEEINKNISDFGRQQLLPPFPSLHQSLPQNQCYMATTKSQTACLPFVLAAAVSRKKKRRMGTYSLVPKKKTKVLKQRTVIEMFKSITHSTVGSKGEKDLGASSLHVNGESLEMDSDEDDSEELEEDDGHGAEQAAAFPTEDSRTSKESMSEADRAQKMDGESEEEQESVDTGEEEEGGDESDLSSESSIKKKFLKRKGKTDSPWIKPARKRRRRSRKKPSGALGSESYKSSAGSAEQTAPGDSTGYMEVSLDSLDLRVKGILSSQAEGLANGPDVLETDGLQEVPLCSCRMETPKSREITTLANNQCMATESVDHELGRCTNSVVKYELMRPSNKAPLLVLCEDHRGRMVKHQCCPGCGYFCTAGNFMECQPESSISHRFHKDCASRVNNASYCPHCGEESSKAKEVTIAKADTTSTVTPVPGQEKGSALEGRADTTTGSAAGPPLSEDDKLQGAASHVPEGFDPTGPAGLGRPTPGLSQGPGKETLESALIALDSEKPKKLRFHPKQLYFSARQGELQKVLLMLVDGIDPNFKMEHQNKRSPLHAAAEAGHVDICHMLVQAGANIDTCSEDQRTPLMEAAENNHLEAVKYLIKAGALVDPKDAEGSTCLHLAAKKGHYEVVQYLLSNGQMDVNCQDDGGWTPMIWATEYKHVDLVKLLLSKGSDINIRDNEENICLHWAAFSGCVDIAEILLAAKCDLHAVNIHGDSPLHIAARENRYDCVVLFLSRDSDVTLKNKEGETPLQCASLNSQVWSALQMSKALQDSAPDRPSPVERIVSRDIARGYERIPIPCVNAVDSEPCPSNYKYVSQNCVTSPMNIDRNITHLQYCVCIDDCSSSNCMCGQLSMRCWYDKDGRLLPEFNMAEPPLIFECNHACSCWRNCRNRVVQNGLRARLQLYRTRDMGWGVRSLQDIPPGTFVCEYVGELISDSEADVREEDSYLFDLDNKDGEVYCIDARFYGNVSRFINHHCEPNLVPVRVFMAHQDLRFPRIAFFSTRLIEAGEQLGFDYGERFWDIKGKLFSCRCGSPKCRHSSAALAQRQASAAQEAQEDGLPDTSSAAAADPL
In words: Inhibition of EHMT1 in human Olaparib-resistant PEO1 cells assessed as reduction in CDC25C phosphorylation at 1 uM for 72 hrs by immunoblot analysis. Format: cell-based. The method in brief: (§1)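 PEO1-OR cells were treated with olaparib and/or UNC0642 as for the cell-cycle experiment. Total RIPA lysates were immunoblotted for cell-cycle proteins, and band intensity was normalized to actin, relative to the non-pretreated control.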

Assay [2] concerns Olaparib-resistant PEO1. In words: Inhibition of EHMT1/2 in human Olaparib-resistant PEO1 cells assessed as reduction in total CDC25C protein level at 1 uM for 72 hrs by immunoblot analysis. Format: functional, cell-based. An outline of the steps: as §1
(In general: Immunoblotting shows a protein as a band on a membrane.)

Assay [3] concerns Olaparib-resistant PEO1. In words: Antitumor activity against human Olaparib-resistant PEO1 cells assessed as H3K9me2 protein level for 72 hrs by immunoblot analysis. It counts as functional, cell-based. The method in brief:
(§2)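 PEO1-OR cells treated 72 h with DMSO or UNC0642 at two-fold dilutions from 2 μM to 125 nM. Histone extracts immunoblotted for H3K9me2, with H3K27me3 as a specificity check; densitometry normalized to total H3. For immunofluorescence, cells were fixed on coverslips in 4% paraformaldehyde and permeabilized with 0.2% Triton X-100, with DAPI counterstain.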

Assay [4] deals with Olaparib-resistant PEO1. As to the kind of experiment: Antitumor activity against human Olaparib-resistant PEO1 cells assessed as H3K9me2 protein level at 500 nM for 72 hrs by immunofluorescence analysis. Format: functional, cell-based. An outline of the steps: as §2
The test system of assay [5] is Olaparib-resistant PEO1. As to the kind of experiment: Inhibition of EHMT1/2 in human Olaparib-resistant PEO1 cells assessed as reduction in Cyclin A protein level at 1 uM for 72 hrs by immunoblot analysis. Format: functional, cell-based. The method in brief: as §1
In assay [6] the test system is Olaparib-resistant PEO1. As to the kind of experiment: Induction of cell cycle arrest in human Olaparib-resistant PEO1 cells assessed as accumulation of cells in S phase pretreated for 72 hrs by vehicle follwed by compound addition at 1 uM incubated for 72 hrs by propidium iodide staining based flow cytometry analysis (reference value: 21.5%). Format: functional.
Assay [7] relates to Olaparib-resistant PEO1. As to the kind of experiment: Inhibition of EHMT1/2 in human Olaparib-resistant PEO1 cells assessed as reduction in Cyclin B1 protein level at 1 uM for 72 hrs by immunoblot analysis. Format: functional, cell-based. The method in brief: as §1
Assay [8] deals with Olaparib-resistant PEO1. In words: Induction of cell cycle arrest in human Olaparib-resistant PEO1 cells assessed as accumulation of cells in G1 phase pretreated for 72 hrs by vehicle follwed by compound addition at 1 uM incubated for 72 hrs by propidium iodide staining based flow cytometry analysis (reference value: 54.7%). It counts as functional. A general note: In flow cytometry, cells or beads pass a laser one at a time.

For assay [9], the system named is Olaparib-resistant PEO1. As to the kind of experiment: Induction of cell cycle arrest in human Olaparib-resistant PEO1 cells assessed as accumulation of cells in G1 phase pretreated for 72 hrs by UNC0642 follwed by compound addition at 1 uM incubated for 72 hrs by propidium iodide staining based flow cytometry analysis (reference value: 52.9%). Format: functional.

Assay [10] relates to Olaparib-resistant PEO1. In words: Induction of cell cycle arrest in human Olaparib-resistant PEO1 cells assessed as accumulation of cells in G2 phase pretreated for 72 hrs by vehicle follwed by compound addition at 1 uM incubated for 72 hrs by propidium iodide staining based flow cytometry analysis (reference value: 20.7%). Format: functional.
In assay [11] the test system is Olaparib-resistant PEO1. In words: Induction of cell cycle arrest in human Olaparib-resistant PEO1 cells assessed as accumulation of cells in G2 phase pretreated for 72 hrs by UNC0642 follwed by compound addition at 1 uM incubated for 72 hrs by propidium iodide staining based flow cytometry analysis (reference value: 23.2 %). It counts as functional.
Assay [12] concerns Olaparib-resistant PEO1. As to the kind of experiment: Induction of cell cycle arrest in human Olaparib-resistant PEO1 cells assessed as accumulation of cells in S phase pretreated for 72 hrs by UNC0642 follwed by compound addition at 1 uM incubated for 72 hrs by propidium iodide staining based flow cytometry analysis (reference value: 21.9%). It counts as functional.

The source made the active and inactive calls. The rule behind the calls is not given here.

On to `COc1cc2c(NC3CCN(C(C)C)CC3)nc(N3CCC(F)(F)CC3)nc2cc1OCCCN1CCCC1`, for which, in assay [1], the inhibition result is “Active”. Moreover, the result in the assay with Olaparib-resistant PEO1 [2], with Olaparib-resistant PEO1 [3], with Olaparib-resistant PEO1 [4], with Olaparib-resistant PEO1 [5] and in the assay on Olaparib-resistant PEO1 [7] was Active. Further, the Activity amounted to 22.8% in the assay with Olaparib-resistant PEO1 [6]; 53.3% in the assay on Olaparib-resistant PEO1 [8]; 51.7% in the assay with Olaparib-resistant PEO1 [9]; 21.5% in the assay with Olaparib-resistant PEO1 [10]; 22.5% in the assay with Olaparib-resistant PEO1 [11]; 23.4% in the assay on Olaparib-resistant PEO1 [12].

The values are drawn from ChEMBL document CHEMBL5712910, “Histone methyltransferases EHMT1 and EHMT2 (GLP/G9A) maintain PARP inhibitor resistance in high-grade serous ovarian carcinoma” (Clin Epigenetics, 2019).
